Test results: ChEMBL document CHEMBL4033640, “Design, synthesis and biological evaluation of 3-substituted-2-oxindole hybrid derivatives as novel anticancer agents” (Eur J Med Chem, 2017)
Active and inactive are the calls of the source. The calls are words filed in the database; no cut-off is given here.

Columns and labels:
[1] = system: CCRF-CEM; assay: Antiproliferative activity against human CCRF-CEM cells after 72 hrs by MTT assay; format: functional, cell-based
[2] = system: HeLa; assay: Antiproliferative activity against human HeLa cells after 72 hrs by MTT assay; format: functional, cell-based
Summary of the method: (§1)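 Cells grown in DMEM with 10% FBS, penicillin G and streptomycin. 8 × 10³ cells per well, incubated overnight at 37 °C in 5% CO₂, then exposed to graded compound concentrations (from 10 mM DMSO stocks) in triplicate for 72 h. Viability measured by MTT. IC50 taken from dose-response curves, given as mean ± SE of at least three independent experiments run in triplicate.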

[3] = biological target: T1, Serine/threonine-protein kinase Nek2 (Homo sapiens) (UniProt P51955); assay: Inhibition of recombinant human full-length N-terminal GST-tagged NEK2 expressed in baculovirus infected Sf9 insect cells at 1 uM using MBP as substrate after 30 mins by ADP-Glo reagent based luminescence assay
T1 sequence (whole entry): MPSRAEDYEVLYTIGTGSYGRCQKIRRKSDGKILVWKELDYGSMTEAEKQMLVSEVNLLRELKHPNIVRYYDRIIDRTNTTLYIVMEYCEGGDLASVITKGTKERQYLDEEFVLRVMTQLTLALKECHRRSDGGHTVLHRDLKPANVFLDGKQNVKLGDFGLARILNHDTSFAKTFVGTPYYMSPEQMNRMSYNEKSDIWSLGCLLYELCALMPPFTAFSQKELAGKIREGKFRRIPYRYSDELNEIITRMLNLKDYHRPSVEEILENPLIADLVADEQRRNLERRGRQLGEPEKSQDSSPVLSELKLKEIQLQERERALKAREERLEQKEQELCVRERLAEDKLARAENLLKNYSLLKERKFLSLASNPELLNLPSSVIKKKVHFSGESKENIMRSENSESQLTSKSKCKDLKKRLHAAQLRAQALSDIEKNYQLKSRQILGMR
Summary of the method: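 Nek2 activity measured with the bioluminescent ADP-Glo kinase assay, compounds at 1 µM final concentration. Percentage inhibition given as means ± SEM of two independent experiments performed in duplicate.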

[4] = system: MCF7; assay: Antiproliferative activity against human MCF7 cells after 72 hrs by MTT assay; format: functional, cell-based; settings: MCF7, 72 h; summary of the method: as §1
[5] = system: HL-60; assay: Antiproliferative activity against human HL60 cells after 72 hrs by MTT assay; format: functional, cell-based; settings: HL-60, 72 h
[6] = system: Jurkat; assay: Antiproliferative activity against human Jurkat cells after 72 hrs by MTT assay; format: functional, cell-based
Summary of the method: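 Cells exposed to graded compound concentrations (from 10 mM DMSO stocks) in triplicate for 72 h at 37 °C. Viability measured by MTT. IC50 taken from dose-response curves, given as mean ± SE of at least three independent experiments run in triplicate.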

[7] = system: RS4-11; assay: Antiproliferative activity against human RS4:11 cells after 72 hrs by MTT assay; format: functional, cell-based; settings: RS4-11, 72 h
[8] = system: HT-29; assay: Antiproliferative activity against human HT-29 cells after 72 hrs by MTT assay; format: functional, cell-based; settings: HT-29, 72 h; summary of the method: as §1
[9] = system: HeLa; assay: Antiproliferative activity against human HeLa cells at 1 uM after 48 hrs in presence of 100 uM NAC by annexin-V staining based assay; format: functional, cell-based
Summary of the method: (§2)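 HeLa cells treated with compound at 1.0 µM for 48 h together with 100 µM N-acetyl-L-cysteine or DL-α-tocopherol acetate. Cell death measured by annexin-V assay with flow cytometry. Means ± S.E.M. of three independent experiments.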

[10] = system: PBL; assay: Cytotoxicity against PHA-stimulated human PBL assessed as reduction in cell viability after 72 hrs by MTT assay; format: cell-based
Summary of the method: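 PBL isolated from healthy donors' buffy coats by density-gradient centrifugation and held overnight in RPMI-1640 with 10% FBS. Non-adherent cells resuspended at 5 × 10⁵ cells/mL with 2.5 μg/mL PHA and given graded compound concentrations. Viability read by MTT after 72 h. IC50 reported as mean ± SEM of two separate experiments.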

[11] = system: HeLa; assay: Induction of GSH depletion in human HeLa cells at 0.5 to 10 uM after 30 mins by CMFDA-probe based flow cytometry; format: functional, cell-based; settings: in the assay text read “after 12 to 24 hrs” for “after 30 mins”
Summary of the method: (§3)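 Cells treated with compound for 12–24 h, harvested, then loaded with 5 µM CMFDA at 37 °C for 30 min. GSH-dependent fluorescence measured by flow cytometry. Means ± S.E.M. of three independent experiments.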

[12] = system: HeLa; assay: Cell cycle arrest in human HeLa cells assessed as decrease in G1 phase at 1 uM after 24 hrs by propidium iodide staining based flow cytometry; format: functional; set-up: scale not given: the % may be the effect or the level left
Summary of the method: (§4)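 5 × 10⁵ HeLa cells treated for 24 h at the indicated concentrations, then fixed in ice-cold 70% ethanol. Lysis buffer with RNase A and 0.1% Triton X-100 applied, cells stained with PI, and DNA content read by flow cytometry to give percentage of cells in each phase.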

[13] = system: HeLa; assay: Induction of apoptosis in human HeLa cells assessed as cleaved caspase-9 expression at 0.5 to 1 uM after 24 hrs by Western blot analysis; format: functional, cell-based
Summary of the method: (§5)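 HeLa cells treated for 24 h and washed in ice-cold PBS. Cells lysed on ice for 30 min and lysate cleared at 15000 x g. 10 μg protein resolved by SDS-PAGE (7.5–15%) and blotted. Membranes blocked with 3% BSA, probed with antibodies to caspase-9 or γH2AX, detected by ECL. Bands quantified and normalized to β-actin, mean±SD of two gels.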

[14] = system: Jurkat; assay: Induction of GSH depletion in human Jurkat cells at 0.5 to 10 uM after 30 mins by CMFDA-probe based flow cytometry; format: functional, cell-based; settings: in the assay text read “after 12 to 24 hrs” for “after 30 mins”; summary of the method: as §3
[15] = system: Jurkat; assay: Induction of mitochondrial membrane depolarization in human Jurkat cells at 10 to 100 nM after 12 to 24 hrs JC-1 staining based flow cytometry; format: functional, cell-based
Summary of the method: (§6)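 Cells treated at the indicated concentrations for the indicated times (12 and 24 h). Stained with JC-1 and analyzed by flow cytometry for dissipation of mitochondrial membrane potential.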

[16] = system: PBL; assay: Cytotoxicity against resting human PBL assessed as reduction in cell viability after 72 hrs by MTT assay; format: cell-based
Summary of the method: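 PBL isolated from healthy donors' buffy coats by density-gradient centrifugation and held overnight in RPMI-1640 with 10% FBS. Non-adherent cells without PHA resuspended at 5 × 10⁵ cells/mL and treated for 72 h. Viability read by MTT. IC50 reported as mean ± SEM of two separate experiments.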

[17] = system: HeLa; assay: Antiproliferative activity against human HeLa cells at 1 uM after 48 hrs in presence of 100 uM TOC by annexin-V staining based assay; format: functional, cell-based; summary of the method: as §2
[18] = system: Jurkat; assay: Induction of apoptosis in human Jurkat cells at 100 nM after 24 to 48 hrs by annexin-V/FITC propidium iodide staining based flow cytometry; format: functional, cell-based
Summary of the method: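 Cells treated with compound at the indicated concentrations for 24 or 48 h, then double-stained with annexin V-FITC and PI. Phosphatidylserine exposure measured by flow cytometry. Means ± SEM of three independent experiments.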

[19] = system: HeLa; assay: Induction of mitochondrial membrane depolarization in human HeLa cells at 0.5 to 1 uM after 12 to 24 hrs JC-1 staining based flow cytometry; format: functional, cell-based; summary of the method: as §6
[20] = system: HeLa; assay: Induction of DNA damage in human HeLa cells assessed as increase in gamma-H2AX level at 0.5 to 1 uM after 24 hrs by Western blot analysis; format: functional, cell-based; summary of the method: as §5
[21] = system: HeLa; assay: Cell cycle arrest in human HeLa cells assessed as decrease in G1 phase at 0.5 to 1 uM after 24 hrs by propidium iodide staining based flow cytometry; format: functional; summary of the method: as §4

| SMILES | IC50 [1] [nM] | IC50 [2] [nM] | inhibition [3] [%] | IC50 [4] [nM] | IC50 [5] [nM] | IC50 [6] [nM] | IC50 [7] [nM] | IC50 [8] [nM] | also measured |
| --- | --- | --- | --- | --- | --- | --- | --- | --- | --- |
| C=C(Br)C(=O)Nc1ccc2c(c1)/C(=C\c1ccsc1)C(=O)N2 | 6 | 2600 | 5 to 20 | 2100 | 770 | 56 | 190 | 310 |  |
| C=C(Br)C(=O)Nc1ccc2c(c1)/C(=C\c1sccc1C)C(=O)N2 | 0.9 | 450 | 5 to 20 | 2300 | 39 | 40 | 4 | 330 | Activity [9]: Active; IC50 [10]: 1220 nM; Activity [11]: Active; Activity [12]: 20%; Activity [13]: Active; Activity [14]: Active; Activity [15]: Active; IC50 [16]: 450 nM; Activity [17]: inactive; Activity [18]: Active; Activity [19]: Active; Activity [20]: Active |
| C=C(Br)C(=O)Nc1ccc2c(c1)/C(=C/c1ccsc1)C(=O)N2 | 4 | 3500 | 5 to 20 | 2800 | 350 | 190 | 190 | 600 |  |
| C=C(Br)C(=O)Nc1ccc2c(c1)CC(=O)N2 | 220 | 4500 | 5 to 20 | 3300 | 350 | 1100 | 220 | 4400 |  |
| C=C(Br)C(=O)Nc1ccc2c(c1)/C(=C/c1ccc[nH]1)C(=O)N2 | 3 | 500 | 50 | 700 | 140 | 110 | 1 | 800 | Activity [9]: Active; IC50 [10]: 830 to 850 nM; Activity [11]: Active; Activity [12]: 20%; Activity [13]: Active; Activity [14]: Active; Activity [15]: Active; IC50 [16]: 1500 nM; Activity [17]: inactive; Activity [18]: Active; Activity [19]: Active; Activity [20]: Active |
| C=C(Br)C(=O)Nc1ccc2c(c1)/C(=C/c1sccc1C)C(=O)N2 | 0.5 | 420 | 5 to 20 | 2600 | 13 | 30 | 0.4 | 1200 |  |
| C=C(Br)C(=O)Nc1ccc2c(c1)/C(=C/c1cccs1)C(=O)N2 | 35 | 1700 | 5 to 20 | 1700 | 230 | 210 | 2 | 240 |  |
| Nc1ccc2c(c1)C(=Cc1ccsc1)C(=O)N2 | > 10000 |  |  |  |  |  | > 10000 |  |  |
| C=C(Br)C(=O)Nc1ccc2c(c1)/C(=C\c1cccs1)C(=O)N2 | 10 | 1800 | 5 to 20 | 2300 | 15 | 16 | 30 | 5500 |  |
| C=C(Br)C(=O)Nc1ccc2c(c1)/C(=C/c1ccc(C)s1)C(=O)N2 | 9 | 1600 | 5 to 20 | 3000 | 24 | 360 | 50 | 560 |  |
| C#CC(=O)Nc1ccc2c(c1)/C(=C/c1ccc[nH]1)C(=O)N2 | 50 | 4400 | 5 to 20 | 3700 | 5800 | 340 | 70 | 2300 | Activity [21]: inactive |
| C=C(Br)C(=O)Nc1ccc2c(c1)/C(=C\c1ccc(C)s1)C(=O)N2 | 1 | 2000 | 5 to 20 | 4400 | 12 | 150 | 20 | 300 |  |
